The source of these data is ChEMBL document CHEMBL4387700, “A novel, potent, and orally bioavailable thiazole HCV NS5A inhibitor for the treatment of hepatitis C virus” (Eur J Med Chem, 2019).

A short description of the data set: Cytotoxicity against human HuH7 cells assessed as reduction in cell viability by MTS assay. The format is cell-based, Huh-7. In a few lines: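 Viability of Huh-7 cells was read by MTS assay.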

In the case of `O=C(N[C@H](C(=O)N1CCC[C@H]1c1ncc(-c2ccc(-c3ccc(-c4cnc([C@@H]5CCCN5C(=O)[C@H](NC(=O)c5cccs5)c5ccccc5)s4)cc3)cc2)s1)c1ccccc1)c1cccs1`, the CC50 was greater than 50 µM. On to `CC(C)[C@@H](NC(=O)C1CC1)C(=O)N1CCC[C@H]1c1ncc(-c2ccc(-c3ccc(-c4cnc([C@@H]5CCCN5C(=O)[C@H](NC(=O)C5CC5)C(C)C)s4)cc3)cc2)s1`, for which the half-maximal cytotoxic concentration (CC50) was greater than 50 µM. With `CCCC(=O)N[C@H](C(=O)N1CCC[C@H]1c1ncc(-c2ccc(-c3ccc(-c4cnc([C@@H]5CCCN5C(=O)[C@H](NC(=O)CCC)c5ccccc5)s4)cc3)cc2)s1)c1ccccc1` the figure was greater than 50 µM. With `CC(C)C[C@@H](NC(=O)C1CC1)C(=O)N1CCC[C@H]1c1ncc(-c2ccc(-c3ccc(-c4cnc([C@@H]5CCCN5C(=O)[C@@H](CC(C)C)NC(=O)C5CC5)s4)cc3)cc2)s1`, the CC50 was greater than 50 µM. Turning to `CN1CCN(CCC(=O)N[C@H](C(=O)N2CCC[C@H]2c2ncc(-c3ccc(-c4ccc(-c5cnc([C@@H]6CCCN6C(=O)[C@H](NC(=O)CCN6CCN(C)CC6)c6ccccc6)s5)cc4)cc3)s2)c2ccccc2)CC1`, the cytotoxic concentration (CC50) is greater than 50 µM.

Turning to `O=C(N[C@@H](C(=O)N1CCC[C@H]1c1ncc(-c2ccc(-c3ccc(-c4cnc([C@@H]5CCCN5C(=O)[C@H](NC(=O)c5ccoc5)c5ccccc5)s4)cc3)cc2)s1)c1ccccc1)c1ccoc1`, the 50% cytotoxic concentration (CC50) was greater than 50 µM. With `O=C(N[C@H](C(=O)N1CCC[C@H]1c1ncc(-c2ccc(-c3ccc(-c4cnc([C@@H]5CCCN5C(=O)[C@H](NC(=O)C5CCC5)c5ccccc5)s4)cc3)cc2)s1)c1ccccc1)C1CCC1` the figure was greater than 50 µM. With `O=C(N[C@@H](C(=O)N1CCC[C@H]1c1ncc(-c2ccc(-c3ccc(-c4cnc([C@@H]5CCCN5C(=O)[C@H](NC(=O)C5CCCCC5)c5ccccc5)s4)cc3)cc2)s1)c1ccccc1)C1CCCCC1` the figure was greater than 50 µM; with `C[C@@H](NC(=O)C1CC1)C(=O)N1CCC[C@H]1c1ncc(-c2ccc(-c3ccc(-c4cnc([C@@H]5CCCN5C(=O)[C@@H](C)NC(=O)C5CC5)s4)cc3)cc2)s1`, greater than 50 µM; with `O=C(N[C@@H](C(=O)N1CCC[C@H]1c1ncc(-c2ccc(-c3ccc(-c4cnc([C@@H]5CCCN5C(=O)[C@H](NC(=O)c5cccnc5)c5ccccc5)s4)cc3)cc2)s1)c1ccccc1)c1cccnc1`, greater than 50 µM.

Take `O=C(N[C@H](C(=O)N1CCC[C@H]1c1ncc(-c2ccc(-c3ccc(-c4cnc([C@@H]5CCCN5C(=O)[C@H](NC(=O)c5ccco5)c5ccccc5)s4)cc3)cc2)s1)c1ccccc1)c1ccco1`: the CC50 was greater than 50 µM. With `O=C(N[C@@H](C(=O)N1CCC[C@H]1c1ncc(-c2ccc(-c3ccc(-c4cnc([C@@H]5CCCN5C(=O)[C@H](NC(=O)c5ccccn5)c5ccccc5)s4)cc3)cc2)s1)c1ccccc1)c1ccccn1` the figure was greater than 50 µM. With `O=C(CCN1CCOCC1)N[C@H](C(=O)N1CCC[C@H]1c1ncc(-c2ccc(-c3ccc(-c4cnc([C@@H]5CCCN5C(=O)[C@H](NC(=O)CCN5CCOCC5)c5ccccc5)s4)cc3)cc2)s1)c1ccccc1` the figure was greater than 50 µM. With `CCCC(=O)N[C@@H](C(=O)N1CCC[C@H]1c1ncc(-c2ccc(-c3ccc(-c4cnc([C@@H]5CCCN5C(=O)[C@H](NC(=O)CCC)c5ccccc5)s4)cc3)cc2)s1)c1ccccc1`, the half-maximal cytotoxic concentration (CC50) is greater than 50 µM. With `CC(C)(C)C(=O)N[C@H](C(=O)N1CCC[C@H]1c1ncc(-c2ccc(-c3ccc(-c4cnc([C@@H]5CCCN5C(=O)[C@H](NC(=O)C(C)(C)C)c5ccccc5)s4)cc3)cc2)s1)c1ccccc1` the figure was greater than 50 µM. With `CS(=O)(=O)N[C@@H](C(=O)N1CCC[C@H]1c1ncc(-c2ccc(-c3ccc(-c4cnc([C@@H]5CCCN5C(=O)[C@H](NS(C)(=O)=O)c5ccccc5)s4)cc3)cc2)s1)c1ccccc1` the figure was greater than 50 µM; with `O=C(Cc1ccccc1)N[C@@H](C(=O)N1CCC[C@H]1c1ncc(-c2ccc(-c3ccc(-c4cnc([C@@H]5CCCN5C(=O)[C@H](NC(=O)Cc5ccccc5)c5ccccc5)s4)cc3)cc2)s1)c1ccccc1`, greater than 50 µM.

`O=C(N[C@H](C(=O)N1CCC[C@H]1c1ncc(-c2ccc(-c3ccc(-c4cnc([C@@H]5CCCN5C(=O)[C@H](NC(=O)c5ccccn5)c5ccccc5)s4)cc3)cc2)s1)c1ccccc1)c1ccccn1`: the CC50 was greater than 50 µM.

Take `O=C(CCN1CCCCC1)N[C@@H](C(=O)N1CCC[C@H]1c1ncc(-c2ccc(-c3ccc(-c4cnc([C@@H]5CCCN5C(=O)[C@H](NC(=O)CCN5CCCCC5)c5ccccc5)s4)cc3)cc2)s1)c1ccccc1`: the 50% cytotoxic concentration (CC50) was greater than 50 µM. On to `COC(=O)N[C@@H](C)C(=O)N1CCC[C@H]1c1ncc(-c2ccc(-c3ccc(-c4cnc([C@@H]5CCCN5C(=O)[C@H](C)NC(=O)OC)s4)cc3)cc2)s1`, for which the CC50 is greater than 50 µM.

In the case of `CS(=O)(=O)N[C@H](C(=O)N1CCC[C@H]1c1ncc(-c2ccc(-c3ccc(-c4cnc([C@@H]5CCCN5C(=O)[C@H](NS(C)(=O)=O)c5ccccc5)s4)cc3)cc2)s1)c1ccccc1`, the CC50 is greater than 50 µM. In the case of `O=C(N[C@@H](C(=O)N1CCC[C@H]1c1ncc(-c2ccc(-c3ccc(-c4cnc([C@@H]5CCCN5C(=O)[C@H](NC(=O)c5cccs5)c5ccccc5)s4)cc3)cc2)s1)c1ccccc1)c1cccs1`, the half-maximal cytotoxic concentration (CC50) was greater than 50 µM. Regarding `O=C(N[C@H](C(=O)N1CCC[C@H]1c1ncc(-c2ccc(-c3ccc(-c4cnc([C@@H]5CCCN5C(=O)[C@H](NC(=O)c5cccnc5)c5ccccc5)s4)cc3)cc2)s1)c1ccccc1)c1cccnc1`, the CC50 is greater than 50 µM. In the case of `O=C(CCn1cccc1)N[C@H](C(=O)N1CCC[C@H]1c1ncc(-c2ccc(-c3ccc(-c4cnc([C@@H]5CCCN5C(=O)[C@H](NC(=O)CCn5cccc5)c5ccccc5)s4)cc3)cc2)s1)c1ccccc1`, the CC50 was greater than 50 µM. With `CCC[C@H](NC(=O)OC)C(=O)N1CCC[C@H]1c1ncc(-c2ccc(-c3ccc(-c4cnc([C@@H]5CCCN5C(=O)[C@H](CCC)NC(=O)OC)s4)cc3)cc2)s1`, the CC50 was greater than 50 µM. With `O=C(N[C@@H](C(=O)N1CCC[C@H]1c1ncc(-c2ccc(-c3ccc(-c4cnc([C@@H]5CCCN5C(=O)[C@H](NC(=O)c5ccco5)c5ccccc5)s4)cc3)cc2)s1)c1ccccc1)c1ccco1` the figure was greater than 50 µM; with `O=C(N[C@H](C(=O)N1CCC[C@H]1c1ncc(-c2ccc(-c3ccc(-c4cnc([C@@H]5CCCN5C(=O)[C@H](NC(=O)c5ccsc5)c5ccccc5)s4)cc3)cc2)s1)c1ccccc1)c1ccsc1`, greater than 50 µM. With `O=C(N[C@H](C(=O)N1CCC[C@H]1c1ncc(-c2ccc(-c3ccc(-c4cnc([C@@H]5CCCN5C(=O)[C@H](NC(=O)N5CCOCC5)c5ccccc5)s4)cc3)cc2)s1)c1ccccc1)N1CCOCC1` the figure was greater than 50 µM; with `O=C(N[C@@H](C(=O)N1CCC[C@H]1c1ncc(-c2ccc(-c3ccc(-c4cnc([C@@H]5CCCN5C(=O)[C@H](NC(=O)c5ccccc5)c5ccccc5)s4)cc3)cc2)s1)c1ccccc1)c1ccccc1`, greater than 50 µM; with `CC[C@@H](NC(=O)C1CC1)C(=O)N1CCC[C@H]1c1ncc(-c2ccc(-c3ccc(-c4cnc([C@@H]5CCCN5C(=O)[C@@H](CC)NC(=O)C5CC5)s4)cc3)cc2)s1`, greater than 50 µM. With `CCOC(=O)N[C@H](C(=O)N1CCC[C@H]1c1ncc(-c2ccc(-c3ccc(-c4cnc([C@@H]5CCCN5C(=O)[C@@H](NC(=O)OCC)C(C)C)s4)cc3)cc2)s1)C(C)C` the figure was greater than 50 µM.

On to `CC(C)C(=O)N[C@@H](C(=O)N1CCC[C@H]1c1ncc(-c2ccc(-c3ccc(-c4cnc([C@@H]5CCCN5C(=O)[C@H](NC(=O)C(C)C)c5ccccc5)s4)cc3)cc2)s1)c1ccccc1`, for which the CC50 is greater than 50 µM.
